Test results taken from ChEMBL document CHEMBL5321226, “Structure-directed identification of pyridine-2-methylamine derivatives as MmpL3 inhibitors for use as antitubercular agents” (Eur J Med Chem, 2023).
≈ marks a conversion by molar mass, not a printed value.

Assays:
Format in all cases: functional
Conditions in all cases: time 7-14 day
[1] = system: Mycobacterium tuberculosis; test: Antimycobacterial activity against multidrug resistant Mycobacterium tuberculosis V2475 assessed as bacterial growth inhibition incubated for 7 to 14 days by MABA assay
Procedure, shortened: (§1)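 Clinical M. tuberculosis isolates were tested in a microplate Alamar Blue assay (MABA), with isoniazid, rifampin, levofloxacin, ofloxacin and kanamycin as positive controls. The MIC is the lowest concentration giving at least a 90% reduction of the bacterial growth signal, averaged over three individual measurements.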

[2] = system: Mycobacterium tuberculosis; test: Antimycobacterial activity against multidrug resistant Mycobacterium tuberculosis KZN494 assessed as bacterial growth inhibition incubated for 7 to 14 days by MABA assay; procedure, shortened: as §1
[3] = system: Mycobacterium tuberculosis; test: Antimycobacterial activity against extensively drug resistant Mycobacterium tuberculosis R506 assessed as bacterial growth inhibition incubated for 7 to 14 days by MABA assay; procedure, shortened: as §1
[4] = system: Mycobacterium tuberculosis; test: Antimycobacterial activity against extensively drug resistant Mycobacterium tuberculosis TF274 assessed as bacterial growth inhibition incubated for 7 to 14 days by MABA assay; procedure, shortened: as §1
[5] = system: Mycobacterium tuberculosis; test: Antimycobacterial activity against N-cycloheptyl-4,6-dimethyl-1H-indole-2-carboxamide-resistant Mycobacterium tuberculosis IAR2 harboring MmpL3 S288T mutant assessed as bacterial growth inhibition incubated for 7 to 14 days by MABA assay

Compound | MIC90 [1] [µg/mL] | MIC90 [2] [µg/mL] | MIC90 [3] [µg/mL] | MIC90 [4] [µg/mL] | MIC90 [5] [µg/mL]
CC1COc2c(N3CCN(C)CC3)c(F)cc3c(=O)c(C(=O)O)cn1c23 (stereo not given) [OFLOXACIN] | 0.5 (≈ 1.38 µM) | 0.5 (≈ 1.38 µM) | 4 (≈ 11.1 µM) | 8 (≈ 22.1 µM) | –
NNC(=O)c1ccncc1 [ISONIAZID] | 16 (≈ 117 µM) | 16 (≈ 117 µM) | 8 (≈ 58.3 µM) | 8 (≈ 58.3 µM) | 0.04 (≈ 0.292 µM)
C[C@H]1COc2c(N3CCN(C)CC3)c(F)cc3c(=O)c(C(=O)O)cn1c23 [LEVOFLOXACIN ANHYDROUS] | – | – | 2 (≈ 5.53 µM) | 1 (≈ 2.77 µM) | –
NC[C@H]1O[C@H](O[C@H]2[C@H](O)[C@@H](O[C@H]3O[C@H](CO)[C@@H](O)[C@H](N)[C@H]3O)[C@H](N)C[C@@H]2N)[C@H](O)[C@@H](O)[C@@H]1O [KANAMYCIN] | 2 (≈ 4.13 µM) | 2 (≈ 4.13 µM) | > 128 | > 128 | –
CO[C@H]1/C=C/O[C@@]2(C)Oc3c(C)c(O)c4c(O)c(c(/C=N/N5CCN(C)CC5)c(O)c4c3C2=O)NC(=O)/C(C)=C\C=C\[C@H](C)[C@H](O)[C@@H](C)[C@@H](O)[C@@H](C)[C@H](OC(C)=O)[C@@H]1C [RIFAMPIN] | 4 (≈ 4.86 µM) | 128 (≈ 156 µM) | > 128 | > 128 | –
c1ccc(-c2ccc(-c3ccnc(CN4CCC5(CCCC5)CC4)c3)cc2)cc1 | 0.063 (≈ 0.165 µM) | 0.016 (≈ 0.0418 µM) | 0.031 (≈ 0.081 µM) | 0.004 (≈ 0.0105 µM) | 1 (≈ 2.61 µM)
Cc1cc(C)c2cc(C(=O)NC3CCCCCC3)[nH]c2c1 | – | – | – | – | 0.013 (≈ 0.0457 µM)
